Screening data (PubChem)
HSF1 activator – increases HSF-1 driven luciferase reporter signal; NIH3T3-HGL HSF-1 luciferase reporter, MG132, 8 h; 100% = twice DMSO control signal; activation, % at 9 µM; 300,000 compounds, 1.7% hits;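 active means mean replicate activation of at least 50% with a set share of replicates each reaching 50%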
SR-BI uptake up – SR-BI HDL lipid transfer activation | 320,000 compounds, 0.096% hits | activation, % at 12.5 µM | AID 504775 | CHO ldlA[mSR-BI] cells, DiI-HDL uptake fluorescence, 3 h; 100 = double the neutral-control signal;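 active means mean replicate activation of at least 60% and every replicate at or above 60%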
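Material: SR-BI-overexpressing, LDLR-lacking CHO cells | Dosing: Single compound concentration, delivered by pin transfer | Probe or stimulus: Labelled HDL, 10 µg/mL | Signal: Bottom-read cell fluorescence after medium removal, ex 550/em 595 nm | Schedule: 3 h, 37 °C | Evaluation: HDL uptake via cellular fluorescence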
SR-BI HDL uptake – inhibitors of mouse SR-BI mediated HDL lipid uptake; inhibition, % at 12.5 µM; 320,000 compounds, 0.96% hits; Q61009; ldlA[mSR-BI] CHO cells, DiI-HDL uptake fluorescence, 3 h; AID 488896;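 active means mean replicate inhibition of at least 70% and a set share of replicates each scoring 70 or more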
Target sequence (Q61009 whole entry, looked up): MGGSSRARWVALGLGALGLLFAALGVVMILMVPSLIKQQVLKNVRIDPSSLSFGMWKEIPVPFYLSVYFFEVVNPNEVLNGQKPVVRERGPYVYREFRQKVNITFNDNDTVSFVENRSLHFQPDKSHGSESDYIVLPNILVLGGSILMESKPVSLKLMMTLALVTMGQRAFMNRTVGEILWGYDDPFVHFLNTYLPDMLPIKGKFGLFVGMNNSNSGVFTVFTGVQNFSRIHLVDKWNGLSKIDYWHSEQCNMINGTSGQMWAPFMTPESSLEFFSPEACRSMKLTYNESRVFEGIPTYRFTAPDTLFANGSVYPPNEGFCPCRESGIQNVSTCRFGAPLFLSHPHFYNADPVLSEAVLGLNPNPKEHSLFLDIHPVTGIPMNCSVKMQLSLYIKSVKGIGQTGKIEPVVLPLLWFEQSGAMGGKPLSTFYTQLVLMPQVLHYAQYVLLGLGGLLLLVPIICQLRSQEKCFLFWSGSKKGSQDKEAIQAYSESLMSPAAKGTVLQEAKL
MITF act – activators of MITF-driven TRPM1 promoter activity in SK-MEL-5 cells. SK-MEL-5 TRPM1-promoter luciferase, 24 h; % of positive control, neutral wells = 0. activation, % at 12.5 µM. 300,000 compounds, 0.75% hits. AID 588334;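 active means mean activation of at least 80% with every replicate also reaching 80%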
Wnt bcat act – activators of Wnt/beta-catenin signaling | 300,000 compounds, 1.2% hits | AID 743398 | Wnt/beta-catenin reporter cell assay, activator, plate reader | activation, % at 9.35 µM; in the data active means activation above about 30%, passing the limit was not always enough
Large screens that a line does not name were inactive; ! = not active in a repeat. An excerpt weighted towards active compounds, which were near 3.6% of everything screened.

CC(=O)c1ccc(Nc2ccc(-c3ccccc3F)nn2)cc1	Wnt bcat act 31
O=C(c1cc(-c2ccc(Cl)c(Cl)c2)on1)N1CCOCC1	MITF act 90
COc1ccccc1C(=O)Nc1ccc(OCC(=O)N2CC(C)CC(C)C2)cc1 (stereo not given)	none (no result: HSF1 activator)
CC(=O)Nc1ccccc1OC(C)C(=O)N1CC(C)CC(C)C1 (stereo not given)	HSF1 activator 114
CCOC(=O)C1=CCN(S(=O)(=O)c2ccc(Br)cc2)C1c1cccc(Cl)c1 (stereo not given)	none (no result: HSF1 activator, SR-BI uptake up, SR-BI HDL uptake, MITF act)
CC1(c2ccccc2)NC(=O)N(CC(=O)Nc2ccc(S(=O)(=O)NC3=NCCCCC3)cc2)C1=O (stereo not given)	none (no result: HSF1 activator)
Clc1ccc2nc(CSc3nnc(-c4c[nH]c5ccccc45)o3)cn2c1	none (no result: HSF1 activator, SR-BI uptake up, SR-BI HDL uptake)
CCn1c(O)c(/C=N/NC(=O)c2ccncc2)c(=O)n(CC)c1=S	SR-BI HDL uptake 74
CCOC(=O)[C@]12CCC=C1N(Cc1ccc3c(c1)OCO3)C(=O)[C@H](CC(=O)NCc1cccs1)C2	none (no result: HSF1 activator, SR-BI uptake up, SR-BI HDL uptake, MITF act)
COC(=O)[C@@H](Cc1c[nH]c2ccccc12)NC(=O)c1ccc2c(c1)OCO2	HSF1 activator 70, Wnt bcat act 38
COc1cccc(COc2ccc3c(C)cc(=O)oc3c2)c1	HSF1 activator inconclusive, MITF act 114, Wnt bcat act 46
CCOC(=O)c1c(NC(C)=O)sc2c(O)c(Br)cc(Br)c12	HSF1 activator 52.5
COCCN1C(=O)CN(S(C)(=O)=O)CC1(C)C(=O)Nc1c(C)cccc1C (stereo not given)	none (no result: HSF1 activator, SR-BI uptake up, SR-BI HDL uptake, MITF act)
CCC(=O)NC(=S)Nc1ccc(-c2nc3ccc(C)cc3s2)cc1	MITF act 113, Wnt bcat act 36
O=C(CN1C(=O)c2ccccc2C1=O)NCCc1c[nH]c2ccc(Cl)cc12	none
Cc1ccc2cc3c(N)c(C(=O)N4CCOCC4)sc3nc2c1	HSF1 activator 67, Wnt bcat act 59
COc1ccc(-n2nnnc2S(=O)(=O)Cc2ccc(C(=O)O)cc2)cc1	HSF1 activator 94 (no result: Wnt bcat act)
CCOC(=O)C1=NN(C(=O)Cc2ccccc2)C(O)(c2ccc(Cl)cc2)C1 (stereo not given)	none
C=CCn1c(=O)c2c3c(sc2n2c(Nc4ccccc4)nnc12)CCCC3	HSF1 activator 67.5 (no result: Wnt bcat act)
CN(C)c1cccc(-c2nnc(SCCCC#N)o2)c1	Wnt bcat act 41
COc1cc(-c2cc(NC(C)=O)c3ncc(-c4ccc(C(C)=O)cc4)n3c2)cc(OC)c1OC	none (no result: HSF1 activator, SR-BI uptake up, SR-BI HDL uptake, MITF act)
O=C(NC(CO)(CO)CO)c1coc(=O)c(Br)c1	HSF1 activator 65 (no result: Wnt bcat act)
COc1ccccc1Nc1ccc(NC(=O)c2cccc([N+](=O)[O-])c2C)cc1	SR-BI HDL uptake 84
CC(C)c1ccc(NC(=O)c2snc3ccc(Cl)cc23)cc1	MITF act 120
COc1ccc(NC(=O)c2[nH]c(C)c(C(C)=O)c2C)cc1S(=O)(=O)N1CCOCC1	none (no result: Wnt bcat act)
CN(c1cccc(NC(=O)CN(c2ccc(F)cc2)S(C)(=O)=O)c1)S(C)(=O)=O	none
COc1ccccc1NC(=S)N(Cc1ccco1)Cc1cc2cc(C)ccc2[nH]c1=O	HSF1 activator 99.5 (no result: Wnt bcat act)
O=C(Nc1ccc2c(c1)C(=O)NC2=O)c1ccc(Cl)s1	none (no result: SR-BI uptake up, SR-BI HDL uptake)
COC(=O)C1=C(C)N(C)C(=NCC2CC2)NC1c1cccc(C(F)(F)F)c1 (stereo not given)	none (no result: HSF1 activator, SR-BI uptake up, SR-BI HDL uptake, MITF act)
O=C(Nc1ccccc1)C(=O)Nc1ccc2c(c1)N(C(=O)C1CC1)CCC2	MITF act 92.2, Wnt bcat act 41.8
Cc1nc(NC(=S)NC(=O)c2ccccc2)sc1C	none
Cc1cc(C)c(C)c(N=Nc2nc3ccccc3n2C)c1C	SR-BI HDL uptake 79.4 (no result: Wnt bcat act)
COc1ccc(-c2cn3cc(C)ccc3n2)cc1F	HSF1 activator 59
COc1ccc(NC(=O)C2(C)CCN2C)cc1OC (stereo not given)	none (no result: HSF1 activator, SR-BI uptake up, SR-BI HDL uptake, MITF act)
Cc1ccc(C(=O)C(C)OC(=O)c2ccccc2[N+](=O)[O-])cc1 (stereo not given)	HSF1 activator 87 (no result: Wnt bcat act)
Cc1ccc(SCc2cn3cc(Cl)ccc3n2)cc1	HSF1 activator 54.2, Wnt bcat act 34.9 (no result: MITF act)
COC(=O)[C@@H](NC(=O)NCCC1=CCCCC1)C(C)C	Wnt bcat act 65.2
Cc1nc(NC(=O)c2csc3ccccc23)sc1C	HSF1 activator 61, Wnt bcat act 42
O=C(Nc1nc(-c2ccc([N+](=O)[O-])cc2)cs1)c1c(F)cccc1F	none
O=c1c(Cl)c(NCCCO)cnn1-c1nc2ccccc2[nH]1	HSF1 activator 63 (no result: MITF act)
